Data taken from ChEMBL document CHEMBL1909581, “Growth inhibition of human lung cancer cells via down-regulation of epidermal growth factor receptor signaling by yuanhuadine, a daphnane diterpene from Daphne genkwa” (J Nat Prod, 2011).
pIC50: −log10 of the molar value. Calls of active or inactive are those of the source. The calls are words filed in the database; no cut-off is given here.

Key:
A549 [1] = assay: Cell cycle arrest in human A549 cells assessed as accumulation at G2/M phase at 20 nM after 48 hrs by propidium iodide staining-based flow cytometric analysis (reference value: 18.9 %); type: functional
A549 [2] = assay: Antitumor activity against human A549 cells xenografted in BALB/c mouse assessed as inhibition of tumor growth at 0.5 mg/kg, po once daily for 14 days measured for 27 days relative to control; type: functional; settings: read-out: GI
Outline: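 Female nu/nu nude mice given 3 × 10^6 A549 cells sc into the right flank, in 200 μL medium. At ~100 mm3, randomized into groups of five. Dosed orally once daily for 14 days in 100 μL ethanol–Tween 80–water (1:1:98), vehicle as control. Tumor volume measured by caliper every 2–3 days; body weight monitored.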

A549 [3] = assay: Antiproliferative activity against human A549 cells assessed as growth inhibition incubated for 24 hrs measured 48 hrs after compound washout by SRB assay; type: functional, cell-based
A549 [4] = assay: Upregulation of p21 expression in human A549 cells at G1 phase at 5 to 100 nM after 24 to 48 hrs by Western blot analysis; type: functional, cell-based
Outline: (§1)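 A549 cells (RPMI 1640, 10% FBS, 37 °C, 5% CO2) exposed to the compound at various concentrations for 24 or 48 h. Lysates run on 6–15% SDS-PAGE, transferred to PVDF, probed with primary antibodies overnight at 4 °C, and detected by ECL. Blots shown are representative of three independent experiments.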

A549 [5] = assay: Cell cycle arrest in human A549 cells assessed as accumulation at S phase at 100 nM after 48 hrs by propidium iodide staining-based flow cytometric analysis (reference value: 31.6 %); type: functional
PC-3 = assay: Antiproliferative activity against human PC3 cells after 3 days by SRB assay; type: functional, cell-based; settings: PC-3, 72 h
Outline: (§2)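 Cells seeded at 5 × 10^4 cells/mL and exposed to a range of concentrations for 3 days. Fixed with 10% TCA, then SRB stain read. Growth expressed as % of solvent-treated control. IC50 obtained by nonlinear regression of percent survival versus concentration.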

A549 [6] = assay: Cell cycle arrest in human A549 cells assessed as accumulation at G0/G1 phase at 100 nM after 24 hrs by propidium iodide staining-based flow cytometric analysis (reference value: 49.6 %); type: functional
A549 [7] = assay: Cell cycle arrest in human A549 cells assessed as accumulation at G2/M phase at 5 nM after 48 hrs by propidium iodide staining-based flow cytometric analysis (reference value: 18.9 %); type: functional
[8] = target: 3-phosphoinositide-dependent protein kinase 1 (Homo sapiens) (UniProt O15530); assay: Inhibition of PDK1 phosphorylation in human A549 cells after 24 hrs by Western blot analysis; type: cell-based; outline: as §1
A549 [9] = assay: Downregulation of c-myc expression in human A549 cells at G1 phase at 5 to 100 nM after 24 to 48 hrs by Western blot analysis; type: functional, cell-based
Outline: (§3)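 A549 cells treated with a range of concentrations for 24 or 48 h. Lysates run on 6–15% SDS-PAGE and blotted to PVDF, blocked in 5% milk/PBST. Primary antibodies overnight at 4 °C, secondary 2 h at room temperature, ECL detection. Representative of three independent experiments.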

NCI-H292 = assay: Antiproliferative activity against gefitinib resistant human NCI-H292 cells after 3 days by SRB assay; type: functional, cell-based; settings: NCI-H292, 72 h
[10] = target: Hepatocyte growth factor receptor (Homo sapiens) (UniProt P08581); assay: Inhibition of c-Met phosphorylation at Tyr1230/1234/1235 in HGF-stimulated human A549 cells pretreated at 5 to 100 nM for 2 hrs by Western blot analysis; type: cell-based
Outline: (§4)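 A549 cells pretreated for 2 h with the compound at 5, 20 or 100 nM, then stimulated with HGF (50 ng/mL) for 10 min. c-Met and its downstream signalling proteins read by Western blot (SDS-PAGE, PVDF transfer, ECL detection).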

A549 [11] = assay: Cell cycle arrest in human A549 cells assessed as accumulation at G0/G1 phase at 100 nM after 48 hrs by propidium iodide staining-based flow cytometric analysis (reference value: 49.6 %); type: functional
A549 [12] = assay: Downregulation of cyclin A expression in human A549 cells at G1 phase at 5 to 100 nM after 24 to 48 hrs by Western blot analysis; type: functional, cell-based; outline: as §3
A549 [13] = assay: Cell cycle arrest in human A549 cells assessed as accumulation at S phase at 20 nM after 48 hrs by propidium iodide staining-based flow cytometric analysis (reference value: 31.6 %); type: functional
[14] = target: Hepatocyte growth factor receptor (Homo sapiens) (UniProt P08581); assay: Inhibition of c-Met-mediated STAT3 phosphorylation in HGF-stimulated human A549 cells pretreated at 5 to 100 nM by Western blot analysis; type: cell-based; outline: as §4
[15] = target: Epidermal growth factor receptor (Homo sapiens) (UniProt P00533); assay: Inhibition of EGFR-mediated ERK1/2 phosphorylation in EGF-stimulated human A549 cells pretreated at 5 to 100 nM by Western blot analysis; type: cell-based
A549 [16] = assay: Cell cycle arrest in human A549 cells assessed as accumulation at Sub-G1 phase at 5 nM after 24 hrs by propidium iodide staining-based flow cytometric analysis (reference value: 0.2 %); type: functional
SK-HEP1 = assay: Antiproliferative activity against human SKHEP1 cells after 3 days by SRB assay; type: functional, cell-based; settings: SK-HEP1, 72 h; outline: as §2
A549 [17] = assay: Downregulation of CDC2 expression in human A549 cells at G2/M phase at 5 to 100 nM after 24 to 48 hrs by Western blot analysis; type: functional, cell-based; outline: as §3
[18] = target: Signal transducer and activator of transcription 3 (Homo sapiens) (UniProt P40763); assay: Inhibition of STAT3 phosphorylation in human A549 cells after 24 hrs by Western blot analysis; type: cell-based; outline: as §1
A549 [19] = assay: Inhibition of Akt-signaling in human A549 cells at 5 to 40 nM after 24 hrs by Western blot analysis; type: cell-based
Outline: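 A549 cells exposed for 24 or 48 h to a range of concentrations. Akt/mTOR pathway proteins in lysates assessed by Western blot (SDS-PAGE, PVDF, ECL detection).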

Sequence of Hepatocyte growth factor receptor (Homo sapiens) (P08581 whole entry): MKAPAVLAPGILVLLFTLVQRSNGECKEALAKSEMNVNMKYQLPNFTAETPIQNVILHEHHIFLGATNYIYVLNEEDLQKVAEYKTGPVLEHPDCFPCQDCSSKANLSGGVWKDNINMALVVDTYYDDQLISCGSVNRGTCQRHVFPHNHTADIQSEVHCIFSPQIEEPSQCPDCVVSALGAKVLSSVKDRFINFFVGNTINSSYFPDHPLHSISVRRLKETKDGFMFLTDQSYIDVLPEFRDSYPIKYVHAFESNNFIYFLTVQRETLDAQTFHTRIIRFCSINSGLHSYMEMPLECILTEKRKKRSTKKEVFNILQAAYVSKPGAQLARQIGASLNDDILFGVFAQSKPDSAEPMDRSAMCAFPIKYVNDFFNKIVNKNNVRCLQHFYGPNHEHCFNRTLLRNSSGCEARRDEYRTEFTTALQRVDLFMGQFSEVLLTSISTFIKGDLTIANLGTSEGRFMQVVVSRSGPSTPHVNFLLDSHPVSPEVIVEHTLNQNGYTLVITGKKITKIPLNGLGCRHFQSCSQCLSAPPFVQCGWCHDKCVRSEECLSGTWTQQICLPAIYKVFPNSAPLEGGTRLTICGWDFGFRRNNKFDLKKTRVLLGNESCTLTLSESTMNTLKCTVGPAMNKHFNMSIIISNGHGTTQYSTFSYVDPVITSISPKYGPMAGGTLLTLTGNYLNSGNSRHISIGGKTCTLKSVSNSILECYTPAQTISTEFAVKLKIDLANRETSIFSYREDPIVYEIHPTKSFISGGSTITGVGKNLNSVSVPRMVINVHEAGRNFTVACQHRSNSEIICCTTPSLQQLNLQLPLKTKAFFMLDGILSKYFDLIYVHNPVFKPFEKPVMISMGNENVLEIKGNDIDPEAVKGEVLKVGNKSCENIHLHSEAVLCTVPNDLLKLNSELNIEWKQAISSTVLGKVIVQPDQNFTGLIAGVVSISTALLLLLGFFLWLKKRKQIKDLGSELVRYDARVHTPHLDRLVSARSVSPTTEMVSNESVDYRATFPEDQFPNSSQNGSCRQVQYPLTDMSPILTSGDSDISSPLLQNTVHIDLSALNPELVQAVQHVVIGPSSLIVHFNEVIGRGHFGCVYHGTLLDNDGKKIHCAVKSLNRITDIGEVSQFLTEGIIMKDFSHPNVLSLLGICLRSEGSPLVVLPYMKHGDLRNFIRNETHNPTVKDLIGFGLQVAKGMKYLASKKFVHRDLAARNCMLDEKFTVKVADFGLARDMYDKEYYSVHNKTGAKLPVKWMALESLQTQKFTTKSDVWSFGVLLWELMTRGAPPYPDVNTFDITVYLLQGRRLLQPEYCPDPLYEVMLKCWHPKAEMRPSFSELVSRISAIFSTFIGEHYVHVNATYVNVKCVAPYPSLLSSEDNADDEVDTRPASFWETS
Sequence of 3-phosphoinositide-dependent protein kinase 1 (Homo sapiens) (O15530 whole entry): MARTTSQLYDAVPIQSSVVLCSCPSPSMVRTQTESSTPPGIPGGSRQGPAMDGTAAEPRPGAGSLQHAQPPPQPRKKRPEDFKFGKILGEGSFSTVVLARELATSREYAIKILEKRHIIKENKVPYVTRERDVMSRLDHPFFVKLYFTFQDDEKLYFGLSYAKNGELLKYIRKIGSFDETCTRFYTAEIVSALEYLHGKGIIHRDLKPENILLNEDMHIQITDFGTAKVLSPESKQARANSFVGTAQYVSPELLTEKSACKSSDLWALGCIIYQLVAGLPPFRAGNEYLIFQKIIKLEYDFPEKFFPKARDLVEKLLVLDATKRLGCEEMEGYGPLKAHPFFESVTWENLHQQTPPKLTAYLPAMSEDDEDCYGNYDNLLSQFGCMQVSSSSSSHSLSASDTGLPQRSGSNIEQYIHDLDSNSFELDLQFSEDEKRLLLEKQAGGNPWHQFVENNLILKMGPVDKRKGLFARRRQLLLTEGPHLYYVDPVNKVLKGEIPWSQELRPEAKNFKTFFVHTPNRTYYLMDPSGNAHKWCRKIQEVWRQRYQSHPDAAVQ
Sequence of Epidermal growth factor receptor (Homo sapiens) (P00533 whole entry): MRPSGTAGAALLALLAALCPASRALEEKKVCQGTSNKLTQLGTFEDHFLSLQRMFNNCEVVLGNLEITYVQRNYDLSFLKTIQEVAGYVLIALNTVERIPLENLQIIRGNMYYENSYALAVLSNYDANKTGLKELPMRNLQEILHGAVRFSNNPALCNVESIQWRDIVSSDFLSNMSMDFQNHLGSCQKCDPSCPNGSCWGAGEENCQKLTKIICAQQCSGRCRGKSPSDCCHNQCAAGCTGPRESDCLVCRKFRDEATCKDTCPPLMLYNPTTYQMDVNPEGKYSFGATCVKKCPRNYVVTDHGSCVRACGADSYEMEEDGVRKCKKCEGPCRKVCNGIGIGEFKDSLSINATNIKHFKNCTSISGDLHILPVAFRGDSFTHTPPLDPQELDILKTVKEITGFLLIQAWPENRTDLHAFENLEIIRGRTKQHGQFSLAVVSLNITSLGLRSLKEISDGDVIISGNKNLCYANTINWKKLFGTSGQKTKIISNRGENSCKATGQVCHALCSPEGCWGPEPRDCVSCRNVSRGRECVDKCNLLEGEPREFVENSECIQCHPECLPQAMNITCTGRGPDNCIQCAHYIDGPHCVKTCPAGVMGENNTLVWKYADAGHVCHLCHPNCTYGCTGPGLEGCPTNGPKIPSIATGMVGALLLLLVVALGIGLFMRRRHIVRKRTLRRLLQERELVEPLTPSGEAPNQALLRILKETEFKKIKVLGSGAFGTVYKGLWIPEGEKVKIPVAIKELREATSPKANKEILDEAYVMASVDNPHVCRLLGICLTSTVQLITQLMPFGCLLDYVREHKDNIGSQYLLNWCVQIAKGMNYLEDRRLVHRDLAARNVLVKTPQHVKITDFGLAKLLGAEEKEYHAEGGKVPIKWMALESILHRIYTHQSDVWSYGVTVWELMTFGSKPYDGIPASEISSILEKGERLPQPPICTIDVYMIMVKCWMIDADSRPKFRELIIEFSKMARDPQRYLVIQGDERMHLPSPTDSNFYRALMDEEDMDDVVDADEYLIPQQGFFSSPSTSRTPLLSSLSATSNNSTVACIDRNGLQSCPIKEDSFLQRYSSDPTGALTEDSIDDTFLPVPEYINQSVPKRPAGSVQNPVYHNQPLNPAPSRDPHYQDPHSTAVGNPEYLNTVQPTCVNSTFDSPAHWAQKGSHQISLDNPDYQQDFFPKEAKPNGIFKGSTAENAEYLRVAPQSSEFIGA
Sequence of Signal transducer and activator of transcription 3 (Homo sapiens) (P40763 whole entry): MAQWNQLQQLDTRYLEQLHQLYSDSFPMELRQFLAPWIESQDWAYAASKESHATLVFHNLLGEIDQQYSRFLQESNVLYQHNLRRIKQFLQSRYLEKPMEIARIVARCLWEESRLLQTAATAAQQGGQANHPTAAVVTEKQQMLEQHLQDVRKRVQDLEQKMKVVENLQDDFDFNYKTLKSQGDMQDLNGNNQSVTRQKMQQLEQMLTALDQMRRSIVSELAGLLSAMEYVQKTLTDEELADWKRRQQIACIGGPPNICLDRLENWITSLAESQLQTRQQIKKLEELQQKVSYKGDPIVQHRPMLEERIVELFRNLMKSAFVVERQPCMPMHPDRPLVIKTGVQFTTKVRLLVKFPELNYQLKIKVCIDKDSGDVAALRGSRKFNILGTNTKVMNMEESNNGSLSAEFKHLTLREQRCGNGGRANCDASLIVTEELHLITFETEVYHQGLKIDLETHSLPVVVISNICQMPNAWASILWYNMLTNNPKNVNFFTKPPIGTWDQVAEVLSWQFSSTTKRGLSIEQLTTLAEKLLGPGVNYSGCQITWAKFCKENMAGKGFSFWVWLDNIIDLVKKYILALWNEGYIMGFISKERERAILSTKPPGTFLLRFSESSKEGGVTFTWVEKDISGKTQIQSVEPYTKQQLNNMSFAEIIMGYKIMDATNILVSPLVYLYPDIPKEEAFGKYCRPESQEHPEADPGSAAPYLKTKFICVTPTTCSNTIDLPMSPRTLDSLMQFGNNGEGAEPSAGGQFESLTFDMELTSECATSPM

C=C(C)[C@@]12O[C@@]3(/C=C/C=C/CCCCC)O[C@@H]1[C@@H]1[C@@H]4O[C@]4(CO)[C@@H](O)[C@]4(O)C(=O)C(C)=C[C@H]4[C@@]1(O3)[C@H](C)[C@H]2OC(C)=O [YUANHUADINE]
Activity (A549 [1]): 22.2%
inhibition in vivo at 0.5 mg/kg (A549 [2]): 50%
growth inhibition (GI) (A549 [3]): inactive
Activity (A549 [4]): Active
Activity (A549 [5]): 12.6%
pIC50 (PC-3): 5.13
Activity (A549 [6]): 65.3%
Activity (A549 [7]): 25.1%
inhibition [8]: Dose-dependent effect
Activity (A549 [9]): Active
pIC50 (NCI-H292): > 12.00
inhibition [10]: Active
Activity (A549 [11]): 61.1%
Activity (A549 [12]): Active
Activity (A549 [13]): 15.6%
inhibition [14]: Active
inhibition [15]: Active
Activity (A549 [16]): 2%
pIC50 (SK-HEP1): 4.89
Activity (A549 [17]): Active
inhibition [18]: Dose-dependent effect
inhibition (A549 [19]): Active
